Test results reported in publication PMC11626171 (Proceedings of the National Academy of Sciences of the …, 2024).

Assays:
[1] = Pharmacokinetics of nebulized AVP: cisternal CSF AVP levels; type: in vivo, rhesus macaques (Macaca mulatta); details: N = 4, ELISA
How it was run: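 Same blinded nebulization at 0900. Sedation with dexmedetomidine (0.015 to 0.075 mg/kg) plus ketamine (5 to 30 mg/kg) at 20 min. Paired cisternal CSF and femoral venous blood sampled at two timepoints per session (30/90 or 60/120 min). Blood-contaminated CSF excluded. Unextracted CSF run by enzyme immunoassay in duplicate. Values given as ratio to matched placebo timepoint, log-transformed, REML mixed model.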

children with ASD = details: 4-wk intranasal AVP treatment, pilot clinical trial; cited from earlier work
[2] = Pharmacokinetics of nebulized AVP: plasma AVP levels; type: in vivo, rhesus macaques (Macaca mulatta); details: N = 4, ELISA
How it was run: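 Nebulized through a face mask for 2 min 40 s of cumulative breathing at 0900 (0, 25 or 50 IU per 1 mL; diluent vehicle as placebo). Sedated with dexmedetomidine/ketamine 20 min later. Femoral blood sampled at two of 30/60/90/120 min, on EDTA, spun 1600×g 4 °C 15 min. Plasma extracted, nitrogen-dried, reconstituted, enzyme immunoassay in duplicate, expressed as ratio to the matched placebo timepoint. Washout ≥1 week.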

[3] = tested on: low-social male rhesus monkeys; test: Object recognition memory, visual paired comparison task; type: in vivo, rhesus macaques (Macaca mulatta); details: nebulized AVP (25 and 50 IU pooled) vs placebo, within-subjects, N = 8, testing began 30 min after nebulization
How it was run: (§1)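 Young adult males trained to breathe via mask-attached nebulizer until 2 min 40 s cumulative breathing. Dosed 0, 25 or 50 IU AVP per 1 mL in 0.4% 4-chlorobutanol/0.9% NaCl vehicle (vehicle as placebo), modified Latin square order, blinded, ≥1-week washout, 0900 dosing. Unique stimulus sets per dose on monitor. Looks +1 each; ln(novel/familiar) analysed by repeated-measures REML mixed model.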

[4] = tested on: low-social male rhesus monkeys; type: in vivo, rhesus macaques (Macaca mulatta); details: N = 8
How it was run: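 Low-social males habituated and given refresher mask training; next day nebulized at 0900 with 0, 25 or 50 IU per 1 mL (diluent placebo), order by modified Latin square, one-week washout. From 30 min post-dose, viewed on a monitor 61 cm from the cage videos of an unfamiliar adult male showing affiliative or aggressive behavior, interspersed with neutral nonsocial bouts, with a unique stimulus set per dose.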

[5] = tested on: low-social male rhesus monkeys; test: Face recognition memory, visual paired comparison task; type: in vivo, rhesus macaques (Macaca mulatta)
How it was run: as §1

people with ASD = details: multisite clinical trial; cited from earlier work
[6] = nebulized 25 or 50 IU AVP, 30, 60, 90, 120 min postnebulization
[7] = nebulized AVP (25 and 50 IU pooled) vs placebo, within-subjects

NC(=O)CC[C@@H]1NC(=O)[C@H](Cc2ccccc2)NC(=O)[C@H](Cc2ccc(O)cc2)NC(=O)[C@@H](N)CSSC[C@@H](C(=O)N2CCC[C@H]2C(=O)N[C@@H](CCCN=C(N)N)C(=O)NCC(N)=O)NC(=O)[C@H](CC(N)=O)NC1=O [AVP, [ARG8]-vasopressin]
cisternal CSF AVP levels following AVP nebulization relative to placebo, time course [1, 6]: progressive linear increase | CSF AVP level effect, 50 IU vs 25 IU dose ([1]; nebulized AVP): consistently stronger in the 50 IU AVP dose compared to the 25 IU AVP dose | social abilities in children with ASD (children with ASD): improves empathic accuracy, facial emotion recognition, and social abilities | plasma AVP levels following AVP nebulization relative to placebo, time course [2, 6]: quadratic rise and fall | plasma AVP level effect, 50 IU vs 25 IU dose ([2]; nebulized AVP): consistently stronger in the 50 IU AVP dose compared to the 25 IU dose | object recognition memory (ratio of looks to novel versus familiar objects) [3]: did not differ between treatment conditions | affiliative response rate to conspecific aggressive cues [4, 7]: no treatment-related difference | affiliative responses to conspecific affiliative communication cues [4, 7]: reciprocated affiliative communication cues with species-typical affiliative responses | aggressive responses to conspecific aggressive or affiliative overtures [4, 7]: did not increase | affiliative response findings, 25 IU vs 50 IU AVP dose ([4]; nebulized AVP): did not differ between the 25 and 50 IU AVP doses | aggressive response findings, 25 IU vs 50 IU AVP dose ([4]; nebulized AVP): did not differ between the 25 and 50 IU AVP doses | face recognition memory (ratio of looks to novel versus familiar faces) ([5]; nebulized AVP (25 and 50 IU pooled) vs placebo, within-subjects, N = 8, testing began 30 min after nebulization): rescued | recognition memory findings, 25 IU vs 50 IU AVP dose ([5]; nebulized AVP, faces and objects, N = 8): did not differ between the 25 and 50 IU AVP doses

CN1Cc2cc(Cl)ccc2-n2c(nnc2[C@H]2CC[C@H](Oc3ccccn3)CC2)C1 [balovaptan]
core behavioral symptoms in people with ASD (people with ASD): neither balovaptan [an AVPR1A antagonist ([49])], nor OXT ([50]), improve core behavioral symptoms

oxytocin [OXT]
core behavioral symptoms in people with ASD (people with ASD): neither balovaptan [an AVPR1A antagonist ([49])], nor OXT ([50]), improve core behavioral symptoms
